Results reported in PMC7744997 (Clinical Infectious Diseases: An Official Publication of …, 2020).

Assays:
[1] = Laboratory safety in RSV-infected infants; assay type: in vivo, human
Summary of the method: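 Clinical laboratory tests were run in RSV-infected infants (>1 to ≤24 months) given oral drug or placebo once daily for 7 days. Abnormalities were graded with the DMID Pediatric Toxicity Tables (November 2007 version). Patients were followed for 28 days after randomisation.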

RSV = RSV RNA viral load from nasal swabs by qRT-PCR in RSV-infected infants; assay type: in vivo, respiratory syncytial virus
Summary of the method: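 Viral load was measured by quantitative real-time RT-PCR on midturbinate nasal swabs, taken over time during 7 days of once-daily oral dosing. After hospital discharge, no samples were taken until the day 7 visit. Results were expressed as median change from baseline.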

RSV-A and RSV-B strains = settings: panel of laboratory-derived and clinically isolated RSV-A and RSV-B strains, in vitro; cited from earlier work

CS(=O)(=O)CCCn1c(Cn2c(=O)n(CC(F)(F)F)c3ccncc32)cc2cc(Cl)ccc21 [JNJ-53718678]
Eosinophils: Above (treatment-emergent nongraded abnormality) ([1]; Low (cohorts 1a,2a,3a), n=12): 4 (33) no. (%)
Eosinophils: Below (treatment-emergent nongraded abnormality) ([1]; Low (cohorts 1a,2a,3a), n=12): 0 no. (%)
Erythrocytes: Above (treatment-emergent nongraded abnormality) ([1]; Low (cohorts 1a,2a,3a), n=12): 1 (8) no. (%)
Erythrocytes: Below (treatment-emergent nongraded abnormality) ([1]; Low (cohorts 1a,2a,3a), n=12): 0 no. (%)
Hemoglobin Grade 1 (treatment-emergent worst toxicity grade) ([1]; Low (cohorts 1a,2a,3a), n=12): 1 (8) no. (%)
Hemoglobin Grade 2 (treatment-emergent worst toxicity grade) ([1]; Low (cohorts 1a,2a,3a), n=12): 0 no. (%)
Hyperkalemia Grade 1 (treatment-emergent worst toxicity grade) ([1]; Low (cohorts 1a,2a,3a), n=12): 4 (33) no. (%)
Hyperkalemia Grade 2 (treatment-emergent worst toxicity grade) ([1]; Low (cohorts 1a,2a,3a), n=12): 0 no. (%)
Hypoglycemia Grade 1 (treatment-emergent worst toxicity grade) ([1]; Low (cohorts 1a,2a,3a), n=12): 0 no. (%)
Hyponatremia Grade 2 (treatment-emergent worst toxicity grade) ([1]; Low (cohorts 1a,2a,3a), n=12): 1 (8) no. (%)
Leukocytes: Above (treatment-emergent nongraded abnormality) ([1]; Low (cohorts 1a,2a,3a), n=12): 1 (8) no. (%)
Lymphocytes: Above (treatment-emergent nongraded abnormality) ([1]; Low (cohorts 1a,2a,3a), n=12): 2 (17) no. (%)
Lymphocytes: Below (treatment-emergent nongraded abnormality) ([1]; Low (cohorts 1a,2a,3a), n=12): 0 no. (%)
Eosinophils/leukocytes: Above (treatment-emergent nongraded abnormality) ([1]; Mid (cohorts 1b,2b,3b), n=9): 3 (33) no. (%)
Eosinophils/leukocytes: Below (treatment-emergent nongraded abnormality) ([1]; Mid (cohorts 1b,2b,3b), n=9): 0 no. (%)
Lymphocytes/leukocytes: Above (treatment-emergent nongraded abnormality) ([1]; Mid (cohorts 1b,2b,3b), n=9): 3 (33) no. (%)
Lymphocytes/leukocytes: Below (treatment-emergent nongraded abnormality) ([1]; Mid (cohorts 1b,2b,3b), n=9): 1 (11) no. (%)
Monocytes/leukocytes: Above (treatment-emergent nongraded abnormality) ([1]; Mid (cohorts 1b,2b,3b), n=9): 3 (33) no. (%)
Monocytes/leukocytes: Below (treatment-emergent nongraded abnormality) ([1]; Mid (cohorts 1b,2b,3b), n=9): 1 (11) no. (%)
Neutrophils/leukocytes: Above (treatment-emergent nongraded abnormality) ([1]; Mid (cohorts 1b,2b,3b), n=9): 1 (11) no. (%)
Neutrophils/leukocytes: Below (treatment-emergent nongraded abnormality) ([1]; Mid (cohorts 1b,2b,3b), n=9): 3 (33) no. (%)
Eosinophils: Above (treatment-emergent nongraded abnormality) ([1]; Mid (cohorts 1b,2b,3b), n=11): 2 (18) no. (%)
Eosinophils: Below (treatment-emergent nongraded abnormality) ([1]; Mid (cohorts 1b,2b,3b), n=11): 0 no. (%)
Lymphocytes: Above (treatment-emergent nongraded abnormality) ([1]; Mid (cohorts 1b,2b,3b), n=11): 2 (18) no. (%)
Lymphocytes: Below (treatment-emergent nongraded abnormality) ([1]; Mid (cohorts 1b,2b,3b), n=11): 0 no. (%)
Alkaline phosphatase: Above (treatment-emergent nongraded abnormality) ([1]; Mid (cohorts 1b,2b,3b), n=12): 1 (8) no. (%)
Alkaline phosphatase: Below (treatment-emergent nongraded abnormality) ([1]; Mid (cohorts 1b,2b,3b), n=12): 2 (17) no. (%)
Bicarbonate: Above (treatment-emergent nongraded abnormality) ([1]; Mid (cohorts 1b,2b,3b), n=12): 2 (17) no. (%)
Bicarbonate: Below (treatment-emergent nongraded abnormality) ([1]; Mid (cohorts 1b,2b,3b), n=12): 2 (17) no. (%)
Chloride: Above (treatment-emergent nongraded abnormality) ([1]; Mid (cohorts 1b,2b,3b), n=12): 2 (17) no. (%)
Chloride: Below (treatment-emergent nongraded abnormality) ([1]; Mid (cohorts 1b,2b,3b), n=12): 1 (8) no. (%)
Erythrocytes: Above (treatment-emergent nongraded abnormality) ([1]; Mid (cohorts 1b,2b,3b), n=12): 1 (8) no. (%)
Erythrocytes: Below (treatment-emergent nongraded abnormality) ([1]; Mid (cohorts 1b,2b,3b), n=12): 2 (17) no. (%)
Hemoglobin Grade 1 (treatment-emergent worst toxicity grade) ([1]; Mid (cohorts 1b,2b,3b), n=12): 1 (8) no. (%)
Hemoglobin Grade 2 (treatment-emergent worst toxicity grade) ([1]; Mid (cohorts 1b,2b,3b), n=12): 1 (8) no. (%)
Hyperkalemia Grade 1 (treatment-emergent worst toxicity grade) ([1]; Mid (cohorts 1b,2b,3b), n=12): 3 (25) no. (%)
Hyperkalemia Grade 2 (treatment-emergent worst toxicity grade) ([1]; Mid (cohorts 1b,2b,3b), n=12): 1 (8.3) no. (%)
Hypoglycemia Grade 1 (treatment-emergent worst toxicity grade) ([1]; Mid (cohorts 1b,2b,3b), n=12): 0 no. (%)
Hyponatremia Grade 2 (treatment-emergent worst toxicity grade) ([1]; Mid (cohorts 1b,2b,3b), n=12): 0 no. (%)
Leukocytes: Above (treatment-emergent nongraded abnormality) ([1]; Mid (cohorts 1b,2b,3b), n=12): 2 (17) no. (%)
Urea: Above (treatment-emergent nongraded abnormality) ([1]; Mid (cohorts 1b,2b,3b), n=12): 0 no. (%)
Urea: Below (treatment-emergent nongraded abnormality) ([1]; Mid (cohorts 1b,2b,3b), n=12): 4 (33) no. (%)
Urea: Above (treatment-emergent nongraded abnormality) ([1]; Mid-high (cohort 1c), n=3): 0 no. (%)
Urea: Below (treatment-emergent nongraded abnormality) ([1]; Mid-high (cohort 1c), n=3): 0 no. (%)
Alkaline phosphatase: Above (treatment-emergent nongraded abnormality) ([1]; Mid-high (cohort 1c), n=4): 0 no. (%)
Alkaline phosphatase: Below (treatment-emergent nongraded abnormality) ([1]; Mid-high (cohort 1c), n=4): 1 (25) no. (%)
Bicarbonate: Above (treatment-emergent nongraded abnormality) ([1]; Mid-high (cohort 1c), n=4): 0 no. (%)
Bicarbonate: Below (treatment-emergent nongraded abnormality) ([1]; Mid-high (cohort 1c), n=4): 1 (25) no. (%)
Chloride: Above (treatment-emergent nongraded abnormality) ([1]; Mid-high (cohort 1c), n=4): 2 (50) no. (%)
Chloride: Below (treatment-emergent nongraded abnormality) ([1]; Mid-high (cohort 1c), n=4): 0 no. (%)
Eosinophils/leukocytes: Above (treatment-emergent nongraded abnormality) ([1]; Mid-high (cohort 1c), n=4): 1 (25) no. (%)
Eosinophils/leukocytes: Below (treatment-emergent nongraded abnormality) ([1]; Mid-high (cohort 1c), n=4): 1 (25) no. (%)
Eosinophils: Above (treatment-emergent nongraded abnormality) ([1]; Mid-high (cohort 1c), n=4): 1 (25) no. (%)
Eosinophils: Below (treatment-emergent nongraded abnormality) ([1]; Mid-high (cohort 1c), n=4): 0 no. (%)
Erythrocytes: Above (treatment-emergent nongraded abnormality) ([1]; Mid-high (cohort 1c), n=4): 2 (50) no. (%)
Erythrocytes: Below (treatment-emergent nongraded abnormality) ([1]; Mid-high (cohort 1c), n=4): 0 no. (%)
Hemoglobin Grade 1 (treatment-emergent worst toxicity grade) ([1]; Mid-high (cohort 1c), n=4): 0 no. (%)
Hemoglobin Grade 2 (treatment-emergent worst toxicity grade) ([1]; Mid-high (cohort 1c), n=4): 0 no. (%)
Hyperkalemia Grade 1 (treatment-emergent worst toxicity grade) ([1]; Mid-high (cohort 1c), n=4): 2 (50) no. (%)
Hyperkalemia Grade 2 (treatment-emergent worst toxicity grade) ([1]; Mid-high (cohort 1c), n=4): 0 no. (%)
Hypoglycemia Grade 1 (treatment-emergent worst toxicity grade) ([1]; Mid-high (cohort 1c), n=4): 0 no. (%)
Hyponatremia Grade 2 (treatment-emergent worst toxicity grade) ([1]; Mid-high (cohort 1c), n=4): 1 (25) no. (%)
Leukocytes: Above (treatment-emergent nongraded abnormality) ([1]; Mid-high (cohort 1c), n=4): 0 no. (%)
Lymphocytes/leukocytes: Above (treatment-emergent nongraded abnormality) ([1]; Mid-high (cohort 1c), n=4): 0 no. (%)
Lymphocytes/leukocytes: Below (treatment-emergent nongraded abnormality) ([1]; Mid-high (cohort 1c), n=4): 0 no. (%)
Lymphocytes: Above (treatment-emergent nongraded abnormality) ([1]; Mid-high (cohort 1c), n=4): 1 (25) no. (%)
Lymphocytes: Below (treatment-emergent nongraded abnormality) ([1]; Mid-high (cohort 1c), n=4): 0 no. (%)
Monocytes/leukocytes: Above (treatment-emergent nongraded abnormality) ([1]; Mid-high (cohort 1c), n=4): 0 no. (%)
Monocytes/leukocytes: Below (treatment-emergent nongraded abnormality) ([1]; Mid-high (cohort 1c), n=4): 0 no. (%)
Neutrophils/leukocytes: Above (treatment-emergent nongraded abnormality) ([1]; Mid-high (cohort 1c), n=4): 0 no. (%)
Neutrophils/leukocytes: Below (treatment-emergent nongraded abnormality) ([1]; Mid-high (cohort 1c), n=4): 0 no. (%)
Dose-response relationship for antiviral effects (RSV; across JNJ-8678 dose levels): no clear dose-response relationship was observed
Reduction in viral load compared with placebo (RSV; all doses combined): greater reduction in viral load with JNJ-8678 than placebo
Median RSV viral load change from baseline (RSV; by day 3, all JNJ-8678 doses combined): −1.98 log10 copies/mL
50% effective concentration (RSV-A and RSV-B strains): 0.09 to 9.50 ng/mL
